Measured values: article PMC4744243 (Oncogene, 2015)
Where two headings read alike, the source gives them in different places.

Assays:
PRC2^WT = PRC2^WT (Homo sapiens, UniProt Q15910); type: biochemical; conditions: read-out: IC50 WT, [SAM] 1 µM
PRC2^Y111L = PRC2^Y111L (Homo sapiens, UniProt Q15910, Y111L); type: biochemical; conditions: for IC50: read-out: IC50 Y111L, [SAM] 1 µM; for IC50 Y111L: [SAM] 20 μM
PRC2^Y641N/Y661D = PRC2^Y641N/Y661D (Homo sapiens, UniProt Q15910, Y641N/Y661D); type: biochemical; conditions: for IC50: read-out: IC50 Y641N/Y6661D, [SAM] 20 μM
Sequence of PRC2^Y641N/Y661D (Q15910 whole entry Y641N/Y661D): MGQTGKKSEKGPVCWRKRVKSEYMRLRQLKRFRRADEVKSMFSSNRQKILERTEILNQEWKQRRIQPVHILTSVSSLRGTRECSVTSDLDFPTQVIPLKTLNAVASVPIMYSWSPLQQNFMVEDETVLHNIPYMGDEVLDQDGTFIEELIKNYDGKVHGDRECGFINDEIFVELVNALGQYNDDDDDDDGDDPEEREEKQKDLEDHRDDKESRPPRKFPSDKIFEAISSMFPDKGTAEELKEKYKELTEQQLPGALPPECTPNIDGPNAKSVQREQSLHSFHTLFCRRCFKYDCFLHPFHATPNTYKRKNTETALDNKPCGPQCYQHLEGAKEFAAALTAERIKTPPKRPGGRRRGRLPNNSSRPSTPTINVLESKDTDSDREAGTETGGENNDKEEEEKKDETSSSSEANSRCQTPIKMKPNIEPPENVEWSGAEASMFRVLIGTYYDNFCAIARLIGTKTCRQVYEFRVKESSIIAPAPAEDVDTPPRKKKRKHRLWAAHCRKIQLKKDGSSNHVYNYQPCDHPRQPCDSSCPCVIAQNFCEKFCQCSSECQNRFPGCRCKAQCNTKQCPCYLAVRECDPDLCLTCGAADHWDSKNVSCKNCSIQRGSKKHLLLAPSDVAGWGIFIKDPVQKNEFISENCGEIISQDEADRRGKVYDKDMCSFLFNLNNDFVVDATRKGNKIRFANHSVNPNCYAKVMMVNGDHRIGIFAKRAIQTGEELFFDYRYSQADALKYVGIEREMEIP
Sequence of PRC2^Y641N/Y661D (O75530 whole entry partner): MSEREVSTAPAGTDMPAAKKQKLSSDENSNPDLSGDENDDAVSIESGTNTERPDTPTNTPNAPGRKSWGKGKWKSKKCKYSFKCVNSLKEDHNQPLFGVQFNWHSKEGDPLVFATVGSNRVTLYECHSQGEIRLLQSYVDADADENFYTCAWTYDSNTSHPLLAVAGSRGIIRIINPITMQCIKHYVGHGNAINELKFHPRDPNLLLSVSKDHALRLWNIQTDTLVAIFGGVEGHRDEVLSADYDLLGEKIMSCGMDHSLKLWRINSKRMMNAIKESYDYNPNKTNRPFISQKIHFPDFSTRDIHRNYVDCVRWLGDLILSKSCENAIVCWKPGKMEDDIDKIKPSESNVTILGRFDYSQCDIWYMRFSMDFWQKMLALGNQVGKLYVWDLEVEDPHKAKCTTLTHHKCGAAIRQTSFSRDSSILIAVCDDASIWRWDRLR
Sequence of PRC2^Y641N/Y661D (Q15022 whole entry partner): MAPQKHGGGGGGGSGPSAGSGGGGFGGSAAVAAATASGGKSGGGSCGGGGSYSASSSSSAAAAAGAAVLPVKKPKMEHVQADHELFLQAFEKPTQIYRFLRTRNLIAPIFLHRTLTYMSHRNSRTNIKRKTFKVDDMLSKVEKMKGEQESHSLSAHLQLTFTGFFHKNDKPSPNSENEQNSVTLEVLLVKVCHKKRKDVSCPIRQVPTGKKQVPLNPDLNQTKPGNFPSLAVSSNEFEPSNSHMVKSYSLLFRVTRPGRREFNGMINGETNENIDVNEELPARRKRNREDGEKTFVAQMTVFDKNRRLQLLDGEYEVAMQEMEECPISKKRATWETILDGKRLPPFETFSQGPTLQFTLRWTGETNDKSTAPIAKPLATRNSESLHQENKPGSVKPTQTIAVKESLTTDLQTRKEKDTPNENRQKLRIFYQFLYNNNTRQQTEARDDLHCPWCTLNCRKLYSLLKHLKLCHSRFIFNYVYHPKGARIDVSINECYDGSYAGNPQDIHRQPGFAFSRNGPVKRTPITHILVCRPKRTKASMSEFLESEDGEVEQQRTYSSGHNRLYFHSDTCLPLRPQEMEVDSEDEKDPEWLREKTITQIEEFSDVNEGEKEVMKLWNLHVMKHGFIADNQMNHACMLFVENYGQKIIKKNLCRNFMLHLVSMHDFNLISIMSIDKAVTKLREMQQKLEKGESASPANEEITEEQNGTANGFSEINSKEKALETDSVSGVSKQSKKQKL

[1] = test system: K-P (KARPAS422-parental cells); type: cell-based; conditions: 10 μM for 6 days
[2] = test system: K-R2- and K-R10-derived cell clones; type: cell-based; conditions: four K-R2- and K-R10-derived clones; 6-day
[3] = test system: H3K27Me3 peptides in K-P cells; experiment: Histone tail profiling by mass spectrometry; type: cell-based; conditions: 2 or 10 µM, 3 days, vs DMSO control
Procedure, shortened: (§1)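 Karpas422 parental cells were grown in RPMI-1640 with 10% FBS at 37 °C and 5% CO2. Histones were extracted from pellets of 5 × 10^6 cells with a histone purification kit. Free lysines were blocked by derivatization, and methylated H3 peptides were then analysed by high-resolution mass spectrometry.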

[4] = test system: H3K4, K9, K36 and K79 methylation; experiment: Western blot and histone profiling of other H3 methylation marks; type: cell-based; conditions: 2 or 10 µM, 3 days
Procedure, shortened: as §1

[5] = test system: H3K27Me2 and Me3 in K-P cells; experiment: Western blot of H3K27 methylation; type: cell-based; conditions: K-P cells treated with increasing doses
EZH2 WT = conditions: read-out: half-maximal inhibition (IC50); cited from earlier work
EZH2 Y641 mutant = conditions: read-out: half-maximal inhibition (IC50); cited from earlier work
[6] = test system: K-P (KARPAS422-parental cells); conditions: 6-day, compared with EI1
tumor xenograft = conditions: high-dose treatment; after cessation of the dosing; cited from earlier work
WSU-DLCL2 xenograft = conditions: high-dose; 28-day treatment cycle; cited from earlier work

Sequence of PRC2^Y111L (Q15910 whole entry Y111L): as the sequence (Q15910 whole entry Y641N/Y661D) above, with Y111L, N641Y, D661Y counted along it
Sequence of PRC2^Y111L (O75530 whole entry partner): as the sequence (O75530 whole entry partner) above
Sequence of PRC2^Y111L (Q15022 whole entry partner): as the sequence (Q15022 whole entry partner) above
Sequence of PRC2^WT (Q15910 whole entry): as the sequence (Q15910 whole entry Y641N/Y661D) above, with N641Y, D661Y counted along it
Sequence of PRC2^WT (O75530 whole entry partner): as the sequence (O75530 whole entry partner) above
Sequence of PRC2^WT (Q15022 whole entry partner): as the sequence (Q15022 whole entry partner) above

SMILES | IC50 (PRC2^WT; substrate H3K27Me0 peptide) | IC50 (PRC2^WT; substrate H3K27Me1 peptide) | IC50 (PRC2^Y111L; substrate H3K27Me0 peptide) | IC50 (PRC2^Y111L; substrate H3K27Me1 peptide) | IC50 Y111L (PRC2^Y111L; substrate H3K27Me0 peptide) | IC50 Y111L (PRC2^Y111L; substrate H3K27Me1 peptide) | IC50 against PRC2^Y641N/Y661D, fold weaker compared with PRC2^Y641N (PRC2^Y641N/Y661D; 1 μM SAM, both H3K27Me1 and Me2 substrates) | IC50 (PRC2^Y641N/Y661D; substrate H3K27Me1 peptide) | IC50 (PRC2^Y641N/Y661D; substrate H3K27Me2 peptide) | reduction of BrdU incorporation compared with DMSO control [1] | growth inhibition in cell proliferation assay [2] | decrease of K27Me3 methylated peptides [3] | decrease in H3K4, K9, K36 and K79 methylation [4] | H3K27Me2 and Me3 levels (western blot) [5] | IC50 (EZH2 WT) | IC50 (EZH2 Y641 mutant) | growth arrest (growth inhibition) in proliferation assay [6] | anti-tumor effect in tumor xenograft studies (tumor xenograft) | anti-tumor effect in WSU-DLCL2 xenograft model (WSU-DLCL2 xenograft)
CCC(CC)n1ccc2c(C(=O)NCc3c(C)cc(C)[nH]c3=O)cc(C#N)cc21 [EI1] | 20 nM | 9 nM | 3.1 µM | 4.2 µM | inactive | inactive | > 300 fold | > 25 µM | > 25 µM | > 90% | refractory | > 2 fold | no noticeable decrease | both H3K27Me2 and Me3 levels decreased | 10 to 20 nM | 10 to 20 nM | – | – | –
CCN(c1cc(-c2ccc(CN3CCOCC3)cc2)cc(C(=O)NCc2c(C)cc(C)[nH]c2=O)c1C)C1CCOCC1 [EPZ-6438, reference compound] | – | – | – | – | – | – | – | – | – | > 90% | refractory | – | no noticeable decrease | – | – | – | more potent in inducing growth arrest | complete tumor regression without tumor regrowth | partial tumor regression
